Data from ChEMBL document CHEMBL2384926, “Asperterrestide A, a cytotoxic cyclic tetrapeptide from the marine-derived fungus Aspergillus terreus SCSGAF0162” (J Nat Prod, 2013).

Assays:
Influenza A virus [1] = test: Antiviral activity against Influenza A virus A/Hong Kong/8/68(H3N2) infected in dog MDCK cells after 3 days by CPE assay; assay type: functional, organism-based; conditions: 72 h
Outline: (§1)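 Cytopathic effect (CPE) assay measuring inhibition of virus replication in MDCK cells. Strains were A/WSN/33 (H1N1, M2-resistant) and A/Hong Kong/8/68 (H3N2, M2-sensitive). Ribavirin served as the positive control. Values reported as IC50.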

Influenza A virus [2] = test: Antiviral activity against Influenza A virus (A/WSN/1933(H1N1)) infected in dog MDCK cells after 3 days by CPE assay; assay type: functional, organism-based; conditions: 72 h; outline: as §1
U-937 = test: Cytotoxicity against human U937 cells by MTT assay; assay type: functional, cell-based
Outline: (§2)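 MTT assay on the human tumour lines U937 (leukemic monocyte lymphoma), K562 (erythroid leukemia), BGC-823 (gastric carcinoma), MOLT-4 (acute lymphoblastic leukemia), MCF-7 (breast adenocarcinoma) and A549 (lung carcinoma). Taxol served as the positive control. Values reported as IC50.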

MOLT-4 = test: Cytotoxicity against human MOLT4 cells by MTT assay; assay type: functional, cell-based; outline: as §2
BGC-823 = test: Cytotoxicity against human BGC823 cells by MTT assay; assay type: functional, cell-based; outline: as §2
K562 = test: Cytotoxicity against human K562 cells by MTT assay; assay type: functional, cell-based; outline: as §2

Compound	IC50 (Influenza A virus [1]) [µM]	IC50 (Influenza A virus [2]) [µM]	IC50 (U-937) [µM]	IC50 (MOLT-4) [µM]	IC50 (BGC-823) [µM]	IC50 (K562) [µM]
CC[C@@H](C)[C@H]1NC(=O)[C@@H](C)NC(=O)c2ccccc2NC(=O)[C@@H]([C@@H](O)c2ccccc2)N(C)C1=O	8.1	15	6.4	6.2		
NC(=O)c1ncn([C@@H]2O[C@H](CO)[C@@H](O)[C@H]2O)n1 [RIBAVIRIN]	0.41	20.2				
CC(=O)O[C@H]1C(=O)[C@@]2(C)[C@H]([C@H](OC(=O)c3ccccc3)[C@]3(O)C[C@H](OC(=O)[C@H](O)[C@@H](NC(=O)c4ccccc4)c4ccccc4)C(C)=C1C3(C)C)[C@]1(OC(C)=O)CO[C@@H]1C[C@@H]2O [PACLITAXEL]			0.0019	0.0018	0.0035	0.0049
